This is a sample that favours compounds with a hit; in the whole collection about 1.8% have one here.
CHRM4 agonist = CHRM4 agonism in calcium assay; 360,000 tested, 0.14% active; AID 624127; P08173; CHO-K1 hM4/Gqi5, Fluo-8 calcium fluorescence; vehicle 0%, full acetylcholine response 100%; activation, % at 3 µM;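 active = activation above the run mean over all test wells plus 3 SD, cut at about 32% in these data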;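 also: peak over basal fluorescence ratio per well then scaled between controls; 0% = DMSO wells and 100% = acetylcholine at EC100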
CHRM5 agonist = agonists of human muscarinic M5 receptor (CHRM5) | P08912 | CHO-K1 hM5 cells, Fluo-8 calcium fluorescence; 0% DMSO wells, 100% maximal acetylcholine response | activation, % at 3 µM | 360,000 tested, 0.19% active;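 active = activation above the run's mean over test compounds plus 3 SD, cut at about 23% in these data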;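 also: signal is peak over basal fluorescence ratio across the kinetic read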
Target sequence (P08912 whole entry, looked up): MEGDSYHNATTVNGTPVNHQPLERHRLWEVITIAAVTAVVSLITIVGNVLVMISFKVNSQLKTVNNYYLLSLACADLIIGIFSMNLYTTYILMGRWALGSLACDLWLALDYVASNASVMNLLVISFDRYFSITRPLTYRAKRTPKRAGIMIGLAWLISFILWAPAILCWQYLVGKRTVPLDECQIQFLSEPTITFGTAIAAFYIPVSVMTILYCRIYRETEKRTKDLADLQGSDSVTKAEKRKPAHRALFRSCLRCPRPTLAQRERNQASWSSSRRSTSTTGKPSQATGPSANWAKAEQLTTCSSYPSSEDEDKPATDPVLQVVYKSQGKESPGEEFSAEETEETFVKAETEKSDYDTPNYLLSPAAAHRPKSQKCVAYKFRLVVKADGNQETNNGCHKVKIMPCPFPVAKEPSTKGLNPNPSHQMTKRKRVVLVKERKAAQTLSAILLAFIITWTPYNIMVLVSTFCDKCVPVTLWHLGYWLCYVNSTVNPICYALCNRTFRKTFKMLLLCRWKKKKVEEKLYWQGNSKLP
CHRM5 antagonist = antagonists of human muscarinic M5 receptor (CHRM5). inhibition, % at 3 µM. P08912. CHO-hM5 cells, Fluo-8 calcium fluorescence, ACh EC80. 360,000 tested, 0.59% active;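 active = inhibition above a per-plate cutoff, the mean of that plate's test compounds plus 3 SD, cut at about 27% in these data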;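 also: 0% = acetylcholine EC80 with DMSO and 100% = DMSO without agonist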
CHRM5 PAM = CHRM5 positive allosteric modulation; activation, % at 3 µM; AID 624038; 360,000 tested, 0.3% active; P08912; CHO-K1 hM5, Fluo-8 calcium, ACh EC20 PAM; 0% = ACh EC20, 100% = ACh EC100;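 active = activation above the run cutoff, the mean activation of all test compounds plus 3 SD, cut at about 18% in these data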
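Probe or stimulus: acetylcholine, EC20 level; Assay system: human M5 receptor in CHO-K1 cells; Schedule: compound preincubation 140 s before EC20 acetylcholine addition; Technique: intracellular calcium via Fluo-8 fluorescence; Dosing: single-point, 3 µM nominal; Read-out basis: percent activation from peak-over-basal fluorescence ratio, scaled EC20-to-EC100 acetylcholine; Repeats: one well per compound, no replicates.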
M4 antag = CHRM4 antagonism in calcium assay; P08173; CHO-hM4 cells, ACh EC80, Fluo-8 calcium fluorescence; inhibition, % at 3 µM; 360,000 tested, 0.73% active;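 active = inhibition above its plate's cutoff, the mean inhibition of sample wells plus 3 SD, cut at about 27% in these data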;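 also: 0% = acetylcholine EC80 with DMSO and 100% = DMSO without agonist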
CHRM4 PAM = CHRM4 positive allosteric modulation. P08173. CHO-K1 hM4/Gqi5, Fluo-8 calcium fluorescence, ACh EC20; 0% = ACh EC20, 100% = maximal ACh. activation, % at 3 µM. 360,000 tested, 0.4% active;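 active = activation above its plate's cutoff, the mean activation of sample wells plus 3 SD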
Numbers without * were called inactive.

What do the screens show for `COC(C)(C)CCCC(C)C/C=C/C(C)=C/C(=O)OC(C)C` (stereo unspecified)?
CHRM4 agonist: 0; CHRM5 agonist: 1; CHRM5 antagonist: -3; CHRM5 PAM: 0; M4 antag: -9; CHRM4 PAM: 5

How did CC(C)[N+]12CCC(CC1)C(C(O)(c1ccccc1)c1ccccc1)C2 (stereo unspecified) do in these assays?
CHRM4 agonist: -1; CHRM5 agonist: -21; CHRM5 antagonist: 43*; CHRM5 PAM: -30; M4 antag: 54*; CHRM4 PAM: -15

Results for COc1ccc(-n2nnnc2C(c2cccc(OC)c2OC)N2CCC(n3c(=O)[nH]c4ccccc43)CC2)cc1 (stereo unspecified) ?
CHRM4 agonist: 18; CHRM5 agonist: 15; CHRM5 antagonist: 9; CHRM5 PAM: -16; M4 antag: 18; CHRM4 PAM: -8

What do the screens show for `O=C(N/N=C/c1c(O)n(C2CCCCC2)c(=S)[nH]c1=O)c1ccccc1`?
CHRM4 agonist: -1; CHRM5 agonist: -4; CHRM5 antagonist: 7; CHRM5 PAM: -3; M4 antag: -23; CHRM4 PAM: 0

Results for c1ccc2[nH]c(CCN3CCCCC3)nc2c1 ?
CHRM4 agonist: 1; CHRM5 agonist: -1; CHRM5 antagonist: 11; CHRM5 PAM: -7; M4 antag: 7; CHRM4 PAM: -1

Results for Cn1cccc1/C=C1/C(=O)NC(=S)N(Cc2ccc(F)cc2)C1=O ?
CHRM4 agonist: 0; CHRM5 agonist: -1; CHRM5 antagonist: -5; CHRM5 PAM: 6; M4 antag: 9; CHRM4 PAM: 5

What do the screens show for `O=C(c1ccc(Cl)cc1)C1CCCN(Cc2ccc3c(c2)OCCO3)C1` (stereo unspecified)?
CHRM4 agonist: 2; CHRM5 agonist: -10; CHRM5 antagonist: -8; CHRM5 PAM: -7; M4 antag: 4; CHRM4 PAM: -15

Results for COc1ccc(C(=O)C2CCCN(CC3CCCCC3)C2)cc1OC (stereo unspecified) ?
CHRM4 agonist: 1; CHRM5 agonist: -3; CHRM5 antagonist: 4; CHRM5 PAM: -7; M4 antag: 34*; CHRM4 PAM: -11

Results for Nc1ccc2ccc3cccc[n+]3c2c1 ?
CHRM4 agonist: 22; CHRM5 agonist: 27*; CHRM5 antagonist: -3; CHRM5 PAM: -3; M4 antag: 19; CHRM4 PAM: -9

What do the screens show for `O=C(c1ccc(Cl)cc1)C1CCCN(Cc2cccc3cnccc23)C1` (stereo unspecified)?
CHRM4 agonist: 6; CHRM5 agonist: -16; CHRM5 antagonist: 48*; CHRM5 PAM: -36; M4 antag: 48*; CHRM4 PAM: -45

What do the screens show for `O=C(Cc1ccccc1)N1CCN(Cc2cccc(Cl)c2)CC1`?
CHRM4 agonist: 0; CHRM5 agonist: 1; CHRM5 antagonist: 4; CHRM5 PAM: 0; M4 antag: 5; CHRM4 PAM: 4

Results for CC(C)C[C@@H]1COc2cccc(N3CCN(C)CC3)c2S(=O)(=O)N1 ?
CHRM4 agonist: 0; CHRM5 agonist: -7; CHRM5 antagonist: 99*; CHRM5 PAM: -22; M4 antag: 71*; CHRM4 PAM: -15

What do the screens show for `O=[N+]([O-])c1ccc(N2CCCNCC2)c2ncccc12`?
CHRM4 agonist: 1; CHRM5 agonist: -19; CHRM5 antagonist: 29*; CHRM5 PAM: -32; M4 antag: 27*; CHRM4 PAM: -48

What do the screens show for `Cc1ccc(-c2cc(-c3ccc(C)cc3)[n+](-c3ccc(C(=O)O)cc3)c(-c3ccc(C)cc3)c2)cc1`?
CHRM4 agonist: 0; CHRM5 agonist: -2; CHRM5 antagonist: 7; CHRM5 PAM: 7; M4 antag: -11; CHRM4 PAM: 3

Results for CN1CCN(CCC(C#N)(c2ccccc2)c2ccccc2)CC1 ?
CHRM4 agonist: 1; CHRM5 agonist: -14; CHRM5 antagonist: 50*; CHRM5 PAM: -49; M4 antag: 40*; CHRM4 PAM: -16

What do the screens show for `Oc1cc(O)cc(/C=C/c2ccc(O)cc2O)c1`?
CHRM4 agonist: 1; CHRM5 agonist: 3; CHRM5 antagonist: -7; CHRM5 PAM: 6; M4 antag: 12; CHRM4 PAM: 9

Results for COc1ccc(-n2nnnc2C(c2ccccc2)N2CCC(n3c(=O)[nH]c4ccccc43)CC2)cc1 (stereo unspecified) ?
CHRM4 agonist: 19; CHRM5 agonist: 6; CHRM5 antagonist: 22; CHRM5 PAM: -18; M4 antag: 25; CHRM4 PAM: -12

Results for CCCOC(=O)c1ccc(-[n+]2c(-c3ccccc3)cc(-c3ccccc3)cc2-c2ccccc2)cc1 ?
CHRM4 agonist: 5; CHRM5 agonist: -8; CHRM5 antagonist: 31*; CHRM5 PAM: -41; M4 antag: 46*; CHRM4 PAM: -14

What do the screens show for `CN(C)C(CNC(=O)Cc1c(Cl)cccc1Cl)c1ccccc1` (stereo unspecified)?
CHRM4 agonist: 1; CHRM5 agonist: -12; CHRM5 antagonist: 41*; CHRM5 PAM: -16; M4 antag: 17; CHRM4 PAM: -20

How did COC(=O)C1=C(c2cccc(OCc3ccccc3)c2)C[C@@H]2CC[C@H]1N2C(=O)NCc1ccccc1OC do in these assays?
CHRM4 agonist: 3; CHRM5 agonist: -7; CHRM5 antagonist: 6; CHRM5 PAM: -6; M4 antag: -16; CHRM4 PAM: 5

How did COc1ccc(-n2nnnc2C(c2cccs2)N2CCC(n3c(=O)[nH]c4ccccc43)CC2)cc1 (stereo unspecified) do in these assays?
CHRM4 agonist: 18; CHRM5 agonist: 4; CHRM5 antagonist: 7; CHRM5 PAM: -21; M4 antag: 36*; CHRM4 PAM: -9

How did CC(=O)OC1C(O)C2=C3C4(C)C1C(C)(C)C(=O)CC4C3(O)C(OC(C)=O)C1(CC1C)C2=O (stereo unspecified) do in these assays?
CHRM4 agonist: 1; CHRM5 agonist: 3; CHRM5 antagonist: -6; CHRM5 PAM: 2; M4 antag: -4; CHRM4 PAM: 1

How did CCCCCc1nc2c(c(=O)c3ccccc3n2C)c(=O)n1C1CCCCCC1 do in these assays?
CHRM4 agonist: 1; CHRM5 agonist: 3; CHRM5 antagonist: 1; CHRM5 PAM: 2; M4 antag: 2; CHRM4 PAM: -2

Results for O=c1[nH]c2ccccc2n1C1CCN(C(c2nnnn2-c2ccc3c(c2)OCCO3)C2CC2)CC1 (stereo unspecified) ?
CHRM4 agonist: 22; CHRM5 agonist: 5; CHRM5 antagonist: 17; CHRM5 PAM: -17; M4 antag: 21; CHRM4 PAM: -11

How did COc1ccc(CN2C(=O)NC(=O)/C(=C/c3ccoc3)C2=O)cc1 do in these assays?
CHRM4 agonist: 16; CHRM5 agonist: 29*; CHRM5 antagonist: 2; CHRM5 PAM: -4; M4 antag: -8; CHRM4 PAM: -5
